Measured values published in ChEMBL document CHEMBL1131596, “Novel potent nonpeptide aminopeptidase N inhibitors with a cyclic imide skeleton” (J Med Chem, 1998).
pIC50: −log10 of the molar value.

What was measured:
[1] = target: Aminopeptidase N (Homo sapiens, UniProt P15144); experiment: Inhibitory activity against aminopeptidase N assayed by the L-Ala-MCA method.
[2] = target: Dipeptidyl peptidase 4 (Homo sapiens, UniProt P27487); experiment: Inhibitory activity against dipeptidyl peptidase IV (DPP- IV)
Sequence of Dipeptidyl peptidase 4 (P27487 whole entry): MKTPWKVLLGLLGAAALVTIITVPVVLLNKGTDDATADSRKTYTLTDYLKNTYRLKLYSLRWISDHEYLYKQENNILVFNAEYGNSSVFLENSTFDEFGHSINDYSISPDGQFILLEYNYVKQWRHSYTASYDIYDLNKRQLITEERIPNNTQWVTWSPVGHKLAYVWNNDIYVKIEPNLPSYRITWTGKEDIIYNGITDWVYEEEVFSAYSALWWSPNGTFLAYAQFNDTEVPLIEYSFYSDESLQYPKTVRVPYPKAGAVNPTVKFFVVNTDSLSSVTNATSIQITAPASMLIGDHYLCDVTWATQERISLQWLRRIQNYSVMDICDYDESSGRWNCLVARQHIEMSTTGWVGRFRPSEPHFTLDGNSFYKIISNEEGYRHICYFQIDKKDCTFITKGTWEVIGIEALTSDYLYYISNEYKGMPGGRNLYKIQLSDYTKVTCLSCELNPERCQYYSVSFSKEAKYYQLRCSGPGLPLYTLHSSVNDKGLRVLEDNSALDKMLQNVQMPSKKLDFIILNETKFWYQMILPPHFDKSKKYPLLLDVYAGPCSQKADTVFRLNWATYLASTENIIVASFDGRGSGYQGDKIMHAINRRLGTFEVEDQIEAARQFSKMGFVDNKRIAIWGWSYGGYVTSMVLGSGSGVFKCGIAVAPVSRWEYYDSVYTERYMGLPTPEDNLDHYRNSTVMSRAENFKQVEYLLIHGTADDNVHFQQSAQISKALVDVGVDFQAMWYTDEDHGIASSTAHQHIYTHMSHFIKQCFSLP
Procedure, shortened: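 Enzymatic activity was measured in intact cells (DPP-IV as a membrane-associated ecto enzyme) using glycyl-L-proline 4-methylcoumaryl-7-amide (Gly-Pro-AMC) as the substrate.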

Sequence of Aminopeptidase N (P15144 whole entry): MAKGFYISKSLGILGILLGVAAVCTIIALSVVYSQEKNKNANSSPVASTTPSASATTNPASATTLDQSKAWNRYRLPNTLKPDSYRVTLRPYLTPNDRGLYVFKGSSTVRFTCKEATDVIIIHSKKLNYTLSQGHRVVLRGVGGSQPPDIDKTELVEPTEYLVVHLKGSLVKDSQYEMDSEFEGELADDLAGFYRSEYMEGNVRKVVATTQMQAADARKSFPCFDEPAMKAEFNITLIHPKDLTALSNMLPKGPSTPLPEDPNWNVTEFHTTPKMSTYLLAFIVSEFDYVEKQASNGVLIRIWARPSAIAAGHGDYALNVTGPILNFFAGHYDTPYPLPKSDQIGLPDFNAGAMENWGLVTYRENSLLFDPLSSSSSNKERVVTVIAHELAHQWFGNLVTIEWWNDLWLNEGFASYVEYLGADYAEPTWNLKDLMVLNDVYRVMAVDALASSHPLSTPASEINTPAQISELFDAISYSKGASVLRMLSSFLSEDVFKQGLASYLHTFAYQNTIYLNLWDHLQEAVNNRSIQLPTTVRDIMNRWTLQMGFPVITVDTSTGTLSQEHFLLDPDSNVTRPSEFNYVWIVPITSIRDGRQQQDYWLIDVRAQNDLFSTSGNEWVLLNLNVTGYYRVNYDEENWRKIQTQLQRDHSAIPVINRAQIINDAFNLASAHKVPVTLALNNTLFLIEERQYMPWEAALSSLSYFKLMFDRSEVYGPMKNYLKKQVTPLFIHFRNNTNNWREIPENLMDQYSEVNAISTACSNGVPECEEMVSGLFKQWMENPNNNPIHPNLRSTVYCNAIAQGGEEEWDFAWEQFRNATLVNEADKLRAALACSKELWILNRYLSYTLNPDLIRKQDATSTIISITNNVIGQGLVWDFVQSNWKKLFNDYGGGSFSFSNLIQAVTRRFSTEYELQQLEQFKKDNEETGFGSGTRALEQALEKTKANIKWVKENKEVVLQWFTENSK

Row | SMILES | pIC50 [1] | pIC50 [2]
1 | Cc1cccc(C)c1N1C(=O)c2cccc(O)c2C1=O | 3.58 | –
2 | Cc1cccc(C)c1N1C(=O)c2ccc(N)cc2C1=O | – | 4.06
3 | CC(C)c1cccc(C(C)C)c1N1C(=O)c2ccc(O)cc2C1=O | – | 4.18
4 | Cc1cccc(C)c1N1C(=O)c2cccc(N)c2C1=O | < 3.43 | < 3.43
5 | O=C1Cc2ccccc2C(=O)N1c1c(Cl)cccc1Cl | 3.84 | < 3.49
6 | CC(C)c1cccc(C(C)C)c1N1C(=O)Cc2ccccc2C1=O | 4.96 | < 3.51
7 | CC(C)c1ccc(N2C(=O)Cc3ccccc3C2=O)cc1 | < 3.45 | < 3.45
8 | Cc1cccc(C)c1N1C(=O)c2ccc(O)cc2C1=O | – | 4.13
9 | O=C1Cc2ccccc2C(=O)N1c1ccccc1 | 3.40 | < 3.38
10 | Cc1ccc(C)c(N2C(=O)Cc3ccccc3C2=O)c1 | 4.22 | < 3.42
11 | O=C([C@@H]1CCCN1)N1CCC[C@H]1B(O)O | < 3.33 | 4.06
12 | CC(C)c1ccccc1N1C(=O)Cc2ccccc2C1=O | 3.71 | < 3.45
13 | CCc1cccc(CC)c1N1C(=O)c2ccccc2C1=O | 3.52 | < 3.45
14 | CCc1ccccc1N1C(=O)Cc2ccccc2C1=O | 4.17 | < 3.42
15 | Cc1cc(C)cc(N2C(=O)Cc3ccccc3C2=O)c1 | 4.63 | < 3.42
16 | CCc1cccc(CC)c1N1C(=O)c2ccc([N+](=O)[O-])cc2C1=O | < 3.51 | < 3.51
17 | CC(C)c1cccc(C(C)C)c1N1C(=O)c2cccc(O)c2C1=O | – | 4.36

Row | SMILES | pIC50 [1] | pIC50 [2]
18 | CCc1cccc(CC)c1N1C(=O)Cc2ccccc2C1=O | – | < 3.47
19 | COc1ccccc1N1C(=O)Cc2ccccc2C1=O | 3.96 | < 3.43
20 | CCc1cccc(CC)c1N1C(=O)c2ccc(O)cc2C1=O | – | 4.36
21 | Cc1cccc(N2C(=O)Cc3ccccc3C2=O)c1C | 3.95 | < 3.42
22 | CC(C)c1cccc(C(C)C)c1N1C(=O)c2ccccc2C1=O | < 3.49 | –
23 | Cc1cccc(C)c1N1C(=O)c2ccccc2C1=O | < 3.40 | –
24 | CC(C)c1cccc(C(C)C)c1N1C(=O)c2cc3ccccc3cc2C1=O | < 3.55 | –
25 | CSc1ccccc1N1C(=O)Cc2ccccc2C1=O | 5.50 | < 3.45
26 | Cc1ccc(N2C(=O)Cc3ccccc3C2=O)c(C)c1 | 3.73 | < 3.42
27 | CC(C)c1cccc(C(C)C)c1N1C(=O)c2cccc(N)c2C1=O | 4.68 | –
28 | CC(C)c1cccc(C(C)C)c1N1C(=O)c2ccc(N)cc2C1=O | – | 3.60
29 | CC(C)c1cccc(C(C)C)c1N1C(=O)c2cccc([N+](=O)[O-])c2C1=O | < 3.55 | –
30 | CC(C)c1cccc(C(C)C)c1N1C(=O)c2ccc([N+](=O)[O-])cc2C1=O | < 3.55 | –
31 | Cc1cccc(C)c1N1C(=O)Cc2ccccc2C1=O | 3.80 | < 3.42
32 | CC(C)C[C@H](NC(=O)C(O)[C@H](N)Cc1ccccc1)C(=O)O (single isomer, unassigned) [UBENIMEX] | – | < 3.49
33 | CCCCC[C@H](CC(=O)NO)C(=O)N[C@H](C(=O)N1CCC[C@H]1CO)C(C)C [ACTINONIN] | 6.08 | < 3.59
